Reference: ChEMBL document CHEMBL4138246, “Natural product inspired library synthesis - Identification of 2,3-diarylbenzofuran and 2,3-dihydrobenzofuran based inhibitors of Chlamydia trachomatis” (Eur J Med Chem, 2018)

What was measured:
[1] = Cytotoxicity against human HeLa 299 cells assessed as cell viability at 25 uM after 48 hrs by XTT assay relative to control; format: cell-based; settings: read-out: Activity
In short: (§1)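 HeLa299 cells are seeded at 7000/well and cultured overnight in RPMI with 10% FBS and 2 mM […] at 37 °C with 5% CO2. The medium is then swapped for phenol red-free DMEM with 0.5% DMSO, with or without compound at 25 and 50, in at least three replicate wells each, for 48 h. XTT with activation reagent is read after 2.5 h at 475 minus 660 nm, blank-corrected, and expressed as % of DMSO control.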

Chlamydia trachomatis [2] = assay: Antichlamydial activity against Chlamydia trachomatis serovar L2 454/Bu infected in human HeLa 299 cells assessed as reduction in number of inclusion bodies measured after 44 to 48 hrs by DAPI staining-based HCS assay; format: functional, organism-based
In short: (§2)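 HeLa299 cells are seeded at 15,000/well, cultured overnight at 37 °C with 5% CO2 in RPMI with 10% FBS and 2 mM […], then infected with serovar L2 454/Bu at MOI about 0.3 in HBSS. At 1 h the inoculum is replaced with medium containing 0.5% DMSO and 1:1 serial dilutions of compound over eleven concentrations. After 44–48 h, cells are fixed in methanol for 5 min. Inclusions are stained with rabbit anti-Chlamydia antibody, a FITC secondary, and DAPI. Inclusions over 130 µm² are counted by automated imaging and expressed as % of DMSO-control inclusions. IC50 is from nonlinear regression of at least three independent experiments.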

[3] = Cytotoxicity against human HeLa 299 cells assessed as cell viability at 50 uM after 48 hrs by XTT assay relative to control; format: cell-based; settings: for viability at 48 h, 50 µM: HeLa 299 cells, read-out: Activity; for Activity: 48 h, 50 µM; in short: as §1
Chlamydia trachomatis [4] = assay: Antichlamydial activity against Chlamydia trachomatis serovar L2 infected in human HeLa 299 cells assessed as reduction in number of inclusion bodies measured after 44 to 48 hrs by DAPI staining-based HCS assay; format: functional, organism-based; in short: as §2
[5] = Cytotoxicity against human HeLa 299 cells assessed as reduction in cell viability after 48 hrs by XTT assay; format: cell-based; in short: as §1
Chlamydia trachomatis [6] = assay: Antichlamydial activity against Chlamydia trachomatis serovar A […] infected in human HeLa 299 cells assessed as reduction in number of inclusion bodies measured after 44 to 48 hrs by DAPI staining-based HCS assay; format: functional, organism-based
Chlamydia trachomatis [7] = assay: Antichlamydial activity against Chlamydia trachomatis serovar D […] infected in human HeLa 299 cells assessed as reduction in number of inclusion bodies measured after 44 to 48 hrs by DAPI staining-based HCS assay; format: functional, organism-based
[8] = Cytotoxicity against human HeLa 299 cells assessed as reduction in cell viability at 25 uM after 48 hrs by XTT assay

SMILES | viability at 48 h, 25 µM [1] | IC50 (Chlamydia trachomatis [2]; read-out: IC50) | IC50 (Chlamydia trachomatis [2]; read-out: pIC50 (converted)) | viability at 48 h, 50 µM [3] | IC50 (Chlamydia trachomatis [4]) | Activity [5] | Activity [3] | IC50 (Chlamydia trachomatis [6]) | IC50 (Chlamydia trachomatis [7]) | Activity [8]
Fc1cccc(C2c3cc(F)ccc3OC2c2ccccc2)c1 (racemic) | 83% | 24.9 µM | 24.9 µM | 84% | – | – | – | – | – | –
COc1cccc(C2Oc3ccc(F)cc3C2c2ccc(F)c(F)c2)c1 (racemic) | 80% | 19.8 µM | 19.9 µM | 118% | – | – | – | – | – | –
COc1ccc(-c2oc3cc(OC)ccc3c2-c2ccc(F)c(F)c2)cc1 | 96% | 27 µM | 27 µM | 101% | – | – | – | – | – | –
COc1ccc(-c2oc3ccccc3c2-c2cccc(F)c2)cc1 | 79% | 22.1 µM | 22.1 µM | 84% | – | – | – | – | – | –
COc1ccc(-c2oc3ccc(F)cc3c2-c2ccc(OC)cc2)cc1 | 82% | 15.2 µM | 15.2 µM | 99% | – | – | – | – | – | –
CC[C@H]1OC(=O)[C@H](C)[C@@H](O[C@H]2C[C@@](C)(OC)[C@@H](O)[C@H](C)O2)[C@H](C)[C@@H](O[C@@H]2O[C@H](C)C[C@H](N(C)C)[C@H]2O)[C@](C)(O)C[C@@H](C)CN(C)[C@H](C)[C@@H](O)[C@]1(C)O [AZITHROMYCIN] | – | – | – | – | 727 nM | – | – | – | – | –
c1ccc(COc2ccc(-c3oc4ccccc4c3-c3cccnc3)cc2)cc1 | 76% | 15 µM | 15 µM | 82% | – | – | – | – | – | –
Oc1ccc(-c2oc3ccccc3c2-c2cccnc2)cc1 | 79% | – | – | 61% | – | Dose-dependent effect | – | – | – | –
COc1ccc(C2c3ccc(OC)cc3OC2c2cccc(OC)c2)cc1 (racemic) | 76% | 10.6 µM | 10.6 µM | 90% | – | – | – | – | – | –
COc1ccc2c(c1)OC(c1ccccc1)C2c1ccc(F)c(F)c1 (racemic; 38) | 84% | 23.4 µM | 23.4 µM | – | – | – | 102% | – | – | –
COc1ccc(-c2oc3ccccc3c2-c2cccnc2)cc1 | 82% | 2.4 µM | 2.44 µM | 103% | 1000 nM | – | – | 2630 nM | 2440 nM | –
COc1ccc(C2c3ccc(OC)cc3OC2c2ccccc2)cc1 (racemic) | – | – | – | < 70% | – | – | – | – | – | Toxic
COc1cccc(-c2oc3ccc(F)cc3c2-c2ccc3c(c2)OCO3)c1 | – | – | – | < 70% | – | – | – | – | – | Toxic
COc1ccc(-c2oc3ccccc3c2-c2ccc(F)c(F)c2)cc1 | 90% | 8.7 µM | 8.73 µM | 96% | – | – | – | – | – | –
c1ccc(C2Oc3ccccc3C2c2ccccc2)cc1 (racemic) | 72% | 25.4 µM | 25.4 µM | 88% | – | – | – | – | – | –
COc1ccc(-c2oc3ccccc3c2-c2ccnc(F)c2)cc1 | 84% | 2 µM | 2.04 µM | 97% | 965 nM | – | – | 1600 nM | 2040 nM | –
Oc1ccc(-c2oc3ccccc3c2-c2cccc(F)c2)cc1 | – | – | – | < 70% | – | – | – | – | – | Toxic
COc1cccc(C2Oc3ccc(F)cc3C2c2ccc3c(c2)OCO3)c1 (racemic) | 88% | 25.8 µM | 25.8 µM | 103% | – | – | – | – | – | –

SMILES | viability at 48 h, 25 µM [1] | IC50 (Chlamydia trachomatis [2]; read-out: IC50) | IC50 (Chlamydia trachomatis [2]; read-out: pIC50 (converted)) | viability at 48 h, 50 µM [3] | IC50 (Chlamydia trachomatis [4]) | Activity [5] | Activity [3] | IC50 (Chlamydia trachomatis [6]) | IC50 (Chlamydia trachomatis [7]) | Activity [8]
COc1ccc(-c2oc3cc(OC)ccc3c2-c2ccc(F)cc2)cc1 | – | – | – | < 70% | – | – | – | – | – | Toxic
COc1cccc(C2Oc3cc(OC)ccc3C2c2ccc(F)c(F)c2)c1 (racemic) | 93% | 1 µM | 0.998 µM | 95% | 581 nM | – | – | 79 nM | 700 nM | –
COc1ccc(-c2oc3ccccc3c2-c2ccc(OC)cc2)cc1 | 92% | 11.6 µM | 11.6 µM | 94% | – | – | – | – | – | –
CC1COc2c(N3CCN(C)CC3)c(F)cc3c(=O)c(C(=O)O)cn1c23 (centres undefined) [OFLOXACIN] | – | – | – | – | 666 nM | – | – | – | – | –
COc1ccc(-c2oc3cc(OC)ccc3c2-c2ccnc(F)c2)cc1 | 68% | 2.7 µM | 2.73 µM | 93% | 1810 nM | – | – | 1340 nM | 2190 nM | –
Fc1ccc(C2c3ccccc3OC2c2ccccc2)cc1F (racemic) | 75% | 27.2 µM | 27.2 µM | 87% | – | – | – | – | – | –
Oc1ccc(-c2oc3ccccc3c2-c2ccnc(F)c2)cc1 | 90% | – | – | 52% | – | Dose-dependent effect | – | – | – | –
Oc1ccc(-c2oc3ccccc3c2-c2ccc(O)cc2)cc1 | 74% | – | – | 32% | – | Dose-dependent effect | – | – | – | –
COc1ccc(-c2oc3ccc(F)cc3c2-c2ccnc(F)c2)cc1 | 90% | 4.2 µM | 4.21 µM | 103% | 4730 nM | – | – | 1840 nM | 5040 nM | –
N#Cc1cccc(C2c3ccccc3OC2c2ccccc2)c1 (racemic) | 90% | 25 µM | 25 µM | 96% | – | – | – | – | – | –
COc1ccc2c(c1)OC(c1ccccc1)C2c1ccc(F)c(F)c1 (racemic; 39) | – | – | – | – | – | – | < 70% | – | – | Toxic
COc1ccc(-c2oc3cc(OC)ccc3c2-c2ccc(C(F)(F)F)cc2)cc1 | 84% | – | – | 45% | – | Dose-dependent effect | – | – | – | –
Oc1ccc(-c2oc3ccc(F)cc3c2-c2ccnc(F)c2)cc1 | 107% | – | – | 53% | – | Dose-dependent effect | – | – | – | –
Oc1ccc(-c2oc3cc(O)ccc3c2-c2ccnc(F)c2)cc1 | – | – | – | < 70% | – | – | – | – | – | Toxic
Oc1ccc(-c2oc3cc(O)ccc3c2-c2ccc(F)cc2)cc1 | 105% | – | – | 42% | – | Dose-dependent effect | – | – | – | –
Oc1ccc(-c2oc3ccc(F)cc3c2-c2ccc(O)cc2)cc1 | – | – | – | < 70% | – | – | – | – | – | Toxic
COc1ccc(-c2oc3cc(OC)ccc3c2-c2ccc(OC)cc2)cc1 | 106% | 12.8 µM | 12.8 µM | 100% | – | – | – | – | – | –
